# KCNQ1 act – potentiators or activators of KCNQ1 channel, primary screen, cell-based, thallium flux, high-throughput. Potassium voltage-gated channel subfamily KQT member 1 (Homo sapiens), P51787. CHO-K1 KCNQ1, thallium flux FluxOR fluorescence; active compounds read high. B-score at 10 µM. 310,000 compounds, 0.35% hits;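 active = fluorescence ratio B-score, a plate-corrected score, at least three library SD, with initial intensity B-score within 5 SD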
#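 assay system = KCNQ1-transfected CHO-K1 cells | medium = assay buffer with matched DMSO | probe or stimulus = depolarizing K+/Tl+ stimulus, K2SO4 and Tl2SO4 each 12.5 mM in 5x stock | dosing = single dose | incubation = dye 90 min, compound 20 min, room temperature | detection = kinetic FluxOR fluorescence, 10 s baseline plus 110 s post-stimulus | evaluation = ratio B score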
# KCNK9 inh – KCNK9 potassium channel inhibitors, primary screen, HEK293 cells, thallium flux. AID 488922, 2010. 310,000 compounds, 1.2% hits. FluxOR thallium flux fluorescence; active compounds read low. B-score at 10 µM. Potassium channel subfamily K member 9 (Homo sapiens), Q9NPC2;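 active = ratio B-score over 3 SD below the library mean, with starting fluorescence within 5 SD of its mean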;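 note: negative B-score means less thallium flux so channel inhibition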
# Kir21 inh – inhibitors of mouse Kir2.1 inward-rectifier potassium channel; Inward rectifier potassium channel 2 (Mus musculus), P35561; HEK293-Kir2.1, FluxOR thallium flux fluorescence; active compounds read low; B-score at 10 µM; 310,000 compounds, 0.85% hits;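 active = fluorescence ratio B-score at or below minus 3 SD of library scores, with starting-brightness B-score within 2 SD, cut at about -4.2 in these data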;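 note: channel flux triggered by added potassium and thallium sulfate stimulus; B-score of peak minus minimum fluorescence over baseline after thallium stimulus; more negative B-score means stronger Kir2.1 block with less thallium influx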
# KCNQ1 block – inhibitors of human KCNQ1 channel, primary screen, cell-based, thallium flux, high-throughput. 310,000 compounds, 1.3% hits. CHO-K1 KCNQ1, FluxOR thallium flux fluorescence; active compounds read high. B-score at 10 µM. Potassium voltage-gated channel subfamily KQT member 1 (Homo sapiens), P51787;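 active = compounds whose thallium flux B-score, printed positive for inhibition, exceeds three library SD while starting fluorescence stays within three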;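 note: channel opened by potassium depolarization with thallium stimulus after 20 min compound exposure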
# hERG protect – hERG rescue from dofetilide block, primary screen, cell-based, CHO-hERG, FluxOR thallium flux, dofetilide IC70. Voltage-gated inwardly rectifying potassium channel KCNH2 (Homo sapiens), Q12809. dofetilide IC70 present. activation (rescue from dofetilide block), less the hit threshold, % at 10 µM. 310,000 compounds, 0.51% hits;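 active = activation above the mean of controls blocked by dofetilide plus 5 SD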;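 note: thallium influx through hERG after potassium depolarization seen as dye fluorescence rise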
# KCNK3 block – human KCNK3 channel inhibitors, primary screen, CHO cells, FluxOR thallium flux, B-score; Potassium channel subfamily K member 3 (Homo sapiens), O14649; FluxOR fluorescence; active compounds read low; B-score at 10 µM; 340,000 compounds, 0.84% hits; AID 602410, 2012;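 active = B-score under library mean minus 4 SD, starting fluorescence ratio at most library mean plus 5 SD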;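 note: more negative B-score means stronger inhibition of thallium flux through KCNK3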
# Target sequence (O14649 whole entry, looked up): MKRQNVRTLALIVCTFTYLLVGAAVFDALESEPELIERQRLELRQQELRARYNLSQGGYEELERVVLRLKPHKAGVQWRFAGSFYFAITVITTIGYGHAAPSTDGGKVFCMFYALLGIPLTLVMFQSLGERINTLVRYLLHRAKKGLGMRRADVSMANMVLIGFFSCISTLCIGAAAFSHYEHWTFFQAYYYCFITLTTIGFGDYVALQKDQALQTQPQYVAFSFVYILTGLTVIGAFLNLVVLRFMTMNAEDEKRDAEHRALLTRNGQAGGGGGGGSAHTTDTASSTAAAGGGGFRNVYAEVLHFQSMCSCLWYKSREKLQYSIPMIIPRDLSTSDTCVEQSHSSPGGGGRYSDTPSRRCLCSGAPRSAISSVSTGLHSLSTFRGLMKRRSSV
# * = called active by the depositor; i = inactive; x = no result given. Rows were chosen to be rich in hits. Some 3.7% of all compounds tested hit in one or more screens of this group.
SMILES,KCNQ1 act,KCNK9 inh,Kir21 inh,KCNQ1 block,hERG protect,KCNK3 block
CCN1CCN(S(=O)(=O)c2ccc(Cl)c(C(=O)NC(C)c3ccccc3Cl)c2)CC1 (stereo unspecified),i,i,2.2,i,-18,i
CC(C)(C)C1CCC(CN2CCC(CN3C(=O)C(=O)NC[C@@H]3Cc3ccccc3)CC2)CC1 (stereo partly specified),x,x,x,x,x,i
CC(Cc1cccs1)NC(=O)Nc1ccc(F)cc1 (stereo unspecified),i,-6.6*,0.29,i,-12,i
O=C(O)C1CCN(C(=O)COc2ccc(Br)cc2)CC1,i,i,-0.03,i,-17,i
Cn1c2c(c(=O)n(C)c1=O)C(C(F)(F)F)(C(F)(F)F)N=C(c1ccccc1Cl)N2,i,i,-0.12,i,-8,i
CC1=C(C(=O)Nc2ccc(CC(=O)NCc3ccccc3C)cc2)SCCO1,i,i,0.47,i,-10,i
Cc1cc(C[n+]2ncsc2N)c2ncccc2c1,i,i,-0.5,i,-20,i
O=C(N/N=C\c1cc([N+](=O)[O-])ccc1N1CCCC1)c1ccccn1,i,i,0.38,i,-5,i
N#C/C(=C\c1ccc(-c2ccccc2Cl)o1)C(=O)Nc1nc2ccccc2s1,i,i,0.5,i,10*,i
C/C(=N\NC(=O)COc1ccc(C)cc1C(C)C)c1ccc(-n2ccnc2)cc1,i,i,-0.01,i,5.6*,i
Cc1ccc(S[C@@H](CCN2CC[C@H](C(C)(C)C)CCC2=O)c2ccccc2)cc1,i,i,-0.9,7*,-6,i
CN(CC(=O)Nc1ccc(S(=O)(=O)N2CCCC2)cc1)CC(=O)Nc1cccc(F)c1,i,i,1.7,i,-11,i
O=C(NC(=S)Nc1ccccc1)c1cccs1,11*,i,-0.02,i,10*,i
COc1cccc(C(=O)N/N=C/C(Br)=C/c2ccccc2)c1,i,-8.1*,0.3,i,1,i
Cc1ccccc1NC(=O)Cc1nc(COC(=O)c2ccc(S(C)(=O)=O)c([N+](=O)[O-])c2)cs1,x,x,x,x,x,i
CCN(CC)C(=O)C1CCCN(Cc2ccc3ccccc3c2)C1 (stereo unspecified),i,i,-3.6,i,-11,i
COc1cc(C(=O)c2ccccc2C(=O)O)c(OC)c2c1CCCC2,x,x,x,x,x,i
N#CC(C(=O)NC1CC1)c1nc2ccccc2nc1N1CCN(C/C=C/c2ccccc2)CC1 (stereo unspecified),i,i,-2.2,6*,-17,i
Cc1cnc(C(=O)OC(C(=O)c2ccccc2)c2ccccc2)cn1 (stereo unspecified),x,x,x,x,x,i
Cc1cccc(C)c1Nc1nnc(SCc2cc([N+](=O)[O-])cc3c2OCOC3)s1,i,-6.7*,-2.8,i,-15,i
CCn1c(CNc2ccc(Cl)cc2)nnc1SCC(=O)OC1CCCCC1,i,i,-6.6*,i,-5,i
C#CCn1c(=NC(=O)CSC(C)=O)sc2cc(F)ccc21,i,-7.8*,-0.79,i,0,i
O=C(CSc1nc(=O)n(Cc2ccccn2)c2c1CCC2)Nc1ccc(F)cc1F,i,i,1.4,i,-13,i
CCCCCCOC(=O)C[N+](C)(C)CCOC1CC2CCC1(C)C2(C)C (stereo unspecified),i,i,-7.7*,9*,-29,i
Cc1ccc(/C=C/C(=O)O)cc1S(=O)(=O)N1CCCCC1,i,i,1.2,i,-9,i
CCOC(=O)C(C#N)C(Cc1ccccc1)c1ccco1 (stereo unspecified),i,i,-4.7*,i,-4,i

# Screens deposited in PubChem BioAssay by Johns Hopkins Ion Channel Center.
